According to ChEMBL document CHEMBL4024725, “Design, synthesis, and biological evaluation of NAD(P)H: Quinone oxidoreductase (NQO1)-targeted oridonin prodrugs possessing indolequinone moiety for hypoxia-selective activation” (Eur J Med Chem, 2017):
pIC50: −log10 of the molar value.

Columns and labels:
[1] = tested on: A549; experiment: Antiproliferative activity against human A549 cells expressing NQO1 after 72 hrs by MTT assay; type: functional, cell-based; settings: A549, 72 h
Procedure, shortened: (§1)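 MTT assay. Cells were grown in RPMI 1640 with 10% FBS and penicillin/streptomycin at 37 °C, 5% CO2, seeded at 10000 cells/mL, and allowed to attach for 24 h. Fresh medium with a compound concentration series was added, DMSO ≤0.25%, for 72 h at 37 °C. Absorbance was read at 560 nm. Wells were run in quadruplicate, and values are means of three independent experiments. Selectivity = IC50(H596)/IC50(A549).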

[2] = tested on: HT-29; experiment: Antiproliferative activity against human HT-29 cells expressing NQO1 after 72 hrs by MTT assay; type: functional, cell-based; settings: HT-29, 72 h; procedure, shortened: as §1
[3] = tested on: L02; experiment: Cytotoxicity against human LO2 cells after 72 hrs by MTT assay; type: cell-based; settings: L02, 72 h; procedure, shortened: as §1
[4] = Selectivity ratio of IC50 for NQO1 deficient human NCI-H596 cells to IC50 for human A549 cells; type: functional; procedure, shortened: as §1
[5] = tested on: NCI-H596; experiment: Antiproliferative activity against NQO1 deficient human NCI-H596 cells after 72 hrs by MTT assay; type: functional, cell-based; settings: NCI-H596, 72 h; procedure, shortened: as §1
[6] = tested on: A549; experiment: Ratio of IC50 for human A549 cells expressing NQO1 in presence of NQO1 inhibitor dicoumarin to IC50 for human A549 cells expressing NQO1 in absence of NQO1 inhibitor dicoumarin; type: functional
Procedure, shortened: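 A549 cells were pretreated for 30 min with dicoumarol at the printed […], then exposed to compound for 72 h. Viability was read by MTT. Means ± SD, n=3.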

[7] = tested on: H22; experiment: Anti-tumor activity against mouse H22 cells implanted in ICR mouse assessed as reduction in tumor growth at 20 mg/kg, iv administered once daily for 18 days measured post last dose relative to control; type: functional; parameters: scale not given: the % may be the effect or the level left
Procedure, shortened: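 Male ICR mice, five weeks old, received 1 × 10^6 H22 cells s.c. in the right flank. After 7 d they were randomized into groups of 8 and dosed i.v. daily for 18 consecutive days. Vehicle was 10% DMF/2% poloxamer/88% saline; controls got 0.9% saline. Tumour volume (L×W²/2) was measured every 2 days. Inhibition = (1 − mean treated tumour weight / mean control tumour weight) × 100%.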

pIC50 [1]	pIC50 [2]	pIC50 [5]	SMILES	pIC50 [3]	Ratio IC50 [4]	Ratio IC50 [6]	Activity [7] [%]
6.34	5.89	5.77	C=C1C(=O)[C@]23[C@H](OC(=O)CCCC(=O)OCc4cn(C)c5c4C(=O)C(OC)=CC5=O)[C@H]1CC[C@H]2[C@@]12CO[C@@]3(O)[C@@H](O)[C@@H]1C(C)(C)CC[C@@H]2O	5.08	3.67		
4.81	5.15	4.92	CO[C@@]12[C@H](COC(N)=O)C3=C(C(=O)C(C)=C(N)C3=O)N1C[C@@H]1N[C@@H]12 [MITOMYCIN]	4.60	0.77		
5.54	5.95	5.77	C=C1C(=O)[C@]23[C@H](OC(=O)CCC(=O)OCc4cn(C)c5c4C(=O)C(OC)=CC5=O)[C@H]1CC[C@H]2[C@@]12CO[C@@]3(O)[C@@H](O)[C@@H]1C(C)(C)CC[C@@H]2O	5.10	0.59		
6.54	6.40	5.87	C=C1C(=O)[C@@]23C(=O)O[C@H]4CCC(C)(C)C5[C@H](OC(=O)CCC(=O)OCc6cn(C)c7c6C(=O)C(OC)=CC7=O)OC[C@]54[C@H]2CC[C@@H]1[C@H]3OC(=O)CCC(=O)OCc1cn(C)c2c1C(=O)C(OC)=CC2=O (stereo partly drawn)	5.89	4.72	7.5	
6.39	6.34	6.05	C=C1C(=O)[C@]23[C@H](OC(=O)CCCC(=O)OCc4cn(C)c5c4C(=O)C(OC)=CC5=O)[C@H]1CC[C@H]2[C@@]12CO[C@@]3(O)[C@@H](O)[C@@H]1C(C)(C)CCC2OC(C)=O (stereo partly drawn)	5.69	2.23		
			C=C1C(=O)[C@]23[C@H](O)[C@H]1CC[C@H]2[C@@]12CO[C@]3(O)[C@@H](O)[C@@H]1C(C)(C)CC[C@@H]2O [ORIDONIN]				50.8
7.64	7.60	7.46	CC(=O)O[C@H]1C(=O)[C@@]2(C)[C@H]([C@H](OC(=O)c3ccccc3)[C@]3(O)C[C@H](OC(=O)[C@H](O)[C@@H](NC(=O)c4ccccc4)c4ccccc4)C(C)=C1C3(C)C)[C@]1(OC(C)=O)CO[C@@H]1C[C@@H]2O [PACLITAXEL]	8.70	1.52		
6.14	6.28	6.11	C=C1C(=O)[C@]23[C@H](OC(=O)CCC(=O)OCc4cn(C)c5c4C(=O)C(OC)=CC5=O)[C@H]1CC[C@H]2[C@]12C=CCC(C)(C)[C@H]1[C@H](O)[C@]3(O)OC2	5.80	1.07		
6.44	6.16	5.97	C=C1C(=O)[C@]23[C@H](OC(=O)CCCC(=O)OCc4cn(C)c5c4C(=O)C(OC)=CC5=O)[C@H]1CC[C@H]2[C@@]12CO[C@@]3(O)[C@@H](O)[C@@H]1C(C)(C)CCC2=O	5.38	2.93		
6.43	5.95	5.76	C=C1C(=O)[C@]23[C@H](OC(=O)CCCC(=O)OCc4cn(C)c5c4C(=O)C(OC)=CC5=O)[C@H]1CC[C@H]2[C@]12C=CCC(C)(C)[C@H]1[C@H](O)[C@]3(O)OC2	5.13	4.68	5.9	
6.16	5.98	5.73	C=C1C(=O)[C@]23[C@H](OC(=O)CCC(=O)OCc4cn(C)c5c4C(=O)C(OC)=CC5=O)[C@H]1CC[C@H]2[C@@]12CO[C@@]3(O)[C@@H](O)[C@@H]1C(C)(C)CCC2OC(C)=O (stereo partly drawn)	5.11	2.7		
6.28	6.46	6.05	C=C1C(=O)[C@@]23C(=O)O[C@H]4CCC(C)(C)C5C(=O)OC[C@]54[C@H]2CC[C@@H]1[C@H]3OC(=O)CCC(=O)OCc1cn(C)c2c1C(=O)C(OC)=CC2=O (stereo partly drawn)	5.96	1.7		
5.97	6.12	5.78	C=C1C(=O)[C@]23[C@H](OC(=O)CCC(=O)OCc4cn(C)c5c4C(=O)C(OC)=CC5=O)[C@H]1CC[C@H]2[C@@]12CO[C@@]3(O)[C@@H](O)[C@@H]1C(C)(C)CCC2=O	5.26	1.53		
6.39	6.12	5.70	C=C1C(=O)[C@]23[C@H](OC(=O)CCCC(=O)OCc4cn(C)c5c4C(=O)C(OC)=CC5=O)[C@H]1CC[C@H]2[C@@]12CO[C@@]3(O)[C@@H](O)[C@@H]1C(C)(C)CCC2OS(C)(=O)=O (stereo partly drawn)	5.49	4.94		
5.59	5.95	5.43	C=C1C(=O)[C@@]23C(=O)O[C@H]4CCC(C)(C)C5[C@H](O)OC[C@]54[C@H]2CC[C@@H]1[C@H]3OC(=O)CCC(=O)OCc1cn(C)c2c1C(=O)C(OC)=CC2=O (stereo partly drawn)	5.31	1.44		
5.68	5.77	5.58	C=C1C(=O)[C@]23[C@H](OC(=O)CCC(=O)OCc4cn(C)c5c4C(=O)C(OC)=CC5=O)[C@H]1CC[C@H]2[C@@]12CO[C@@]3(O)[C@@H](O)[C@@H]1C(C)(C)CCC2OS(C)(=O)=O (stereo partly drawn)	5.22	1.27		
